Blank lines part the entries; values can stand above or below the compound they belong to. Active and inactive are the calls of the source. The rule behind the calls is not given here.
Key:
[1] = Critical micelles concentration of the compound in 0.2 M borate buffer at pH 9; type: physicochemical
Procedure, shortened: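 Surface tension plotted against log concentration in 0.2 M borate buffer pH 9.0 at 19 °C (SLO-1 assay conditions). CMC read from the plot.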

[2] = biological target: T1, Probable linoleate 9S-lipoxygenase 5 (Solanum tuberosum) (UniProt Q43191); conditions: 6 uM
T1 sequence (whole entry): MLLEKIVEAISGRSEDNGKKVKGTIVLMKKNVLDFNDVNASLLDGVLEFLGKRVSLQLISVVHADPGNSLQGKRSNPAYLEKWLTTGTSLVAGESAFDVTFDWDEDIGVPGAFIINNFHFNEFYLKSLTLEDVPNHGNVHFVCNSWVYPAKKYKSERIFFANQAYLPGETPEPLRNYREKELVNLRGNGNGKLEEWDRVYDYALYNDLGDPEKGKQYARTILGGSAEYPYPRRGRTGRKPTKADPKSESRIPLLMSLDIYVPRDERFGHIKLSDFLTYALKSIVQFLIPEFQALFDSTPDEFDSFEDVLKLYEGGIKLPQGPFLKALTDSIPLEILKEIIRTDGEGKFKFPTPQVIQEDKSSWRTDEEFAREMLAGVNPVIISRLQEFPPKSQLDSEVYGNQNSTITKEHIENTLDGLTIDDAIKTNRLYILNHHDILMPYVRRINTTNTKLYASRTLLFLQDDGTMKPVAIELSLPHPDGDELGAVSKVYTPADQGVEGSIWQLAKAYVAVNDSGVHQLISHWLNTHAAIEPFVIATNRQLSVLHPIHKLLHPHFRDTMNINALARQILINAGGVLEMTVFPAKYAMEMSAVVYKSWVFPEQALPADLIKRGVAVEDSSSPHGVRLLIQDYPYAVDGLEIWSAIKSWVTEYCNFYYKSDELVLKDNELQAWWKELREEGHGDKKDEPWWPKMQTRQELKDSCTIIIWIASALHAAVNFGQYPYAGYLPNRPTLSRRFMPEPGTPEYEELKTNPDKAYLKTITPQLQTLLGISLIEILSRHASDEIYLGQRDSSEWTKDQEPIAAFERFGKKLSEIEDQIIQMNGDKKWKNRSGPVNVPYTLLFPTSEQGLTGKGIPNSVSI

[3] = biological target: T1, Probable linoleate 9S-lipoxygenase 5 (Solanum tuberosum); conditions: 50 uM
[4] = biological target: T1, Probable linoleate 9S-lipoxygenase 5 (Solanum tuberosum); assay: Inhibition of potato 5-lipoxygenase assessed as residual activity preincubated for 10 mins measured by real-time spectrophotometric analysis
Procedure, shortened: (§1)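 Single-concentration screen against soybean LOX-1 and potato 5-LOX. Enzyme preincubated 10 min with 50 µM compound. Formation of conjugated diene 13-HPOD from linoleic acid followed spectrophotometrically in real time. Residual activity given as percent of blank without inhibitor. Average of three independent experiments with standard deviations.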

[5] = biological target: T2, Seed linoleate 13S-lipoxygenase-1 (Glycine max, UniProt P08170); assay: Inhibition of soybean lipoxygenase-1 assessed as formation of 13-HPOD from linoleic acid preincubated for 10 mins measured by real-time spectrophotometric analysis
T2 sequence (P08170 whole entry): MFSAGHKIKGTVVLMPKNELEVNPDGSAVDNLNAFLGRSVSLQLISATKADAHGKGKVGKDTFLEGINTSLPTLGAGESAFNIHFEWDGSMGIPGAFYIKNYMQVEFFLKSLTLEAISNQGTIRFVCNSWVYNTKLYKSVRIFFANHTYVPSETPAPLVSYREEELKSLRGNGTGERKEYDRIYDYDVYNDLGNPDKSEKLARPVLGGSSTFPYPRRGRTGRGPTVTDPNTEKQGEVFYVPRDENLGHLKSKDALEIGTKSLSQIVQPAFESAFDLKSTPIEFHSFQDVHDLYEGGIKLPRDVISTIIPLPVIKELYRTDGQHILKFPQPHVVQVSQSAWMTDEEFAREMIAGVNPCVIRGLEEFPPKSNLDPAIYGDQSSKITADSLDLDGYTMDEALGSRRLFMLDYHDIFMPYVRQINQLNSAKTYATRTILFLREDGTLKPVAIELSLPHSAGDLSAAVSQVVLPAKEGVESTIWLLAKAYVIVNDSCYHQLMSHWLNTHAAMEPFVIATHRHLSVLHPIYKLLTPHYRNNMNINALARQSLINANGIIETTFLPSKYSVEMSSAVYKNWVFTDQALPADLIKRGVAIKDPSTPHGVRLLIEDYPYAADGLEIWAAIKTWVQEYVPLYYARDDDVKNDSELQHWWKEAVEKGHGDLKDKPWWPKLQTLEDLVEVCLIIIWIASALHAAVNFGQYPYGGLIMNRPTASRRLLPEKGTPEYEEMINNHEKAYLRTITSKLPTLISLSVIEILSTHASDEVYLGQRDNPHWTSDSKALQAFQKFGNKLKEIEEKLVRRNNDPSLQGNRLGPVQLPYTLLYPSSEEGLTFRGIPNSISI

[6] = biological target: T1, Probable linoleate 9S-lipoxygenase 5 (Solanum tuberosum); assay: Activation of potato 5-lipoxygenase assessed as increase in enzyme catalytic rate preincubated for 10 mins measured by real-time spectrophotometric analysis relative to untreated control
Procedure, shortened: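 Non-essential activation analysis of potato 5-LOX in 0.1 M phosphate buffer pH 6.3. Linoleic acid conversion read spectrophotometrically after preincubation with 0, 12.5, 25 or 50 µM activator. β, the change in catalytic constant, is taken from the re-plot of 1/Δintercept from Lineweaver–Burk plots. Three independent experiments.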

[7] = biological target: T1, Probable linoleate 9S-lipoxygenase 5 (Solanum tuberosum); assay: Activation of potato 5-lipoxygenase assessed as binding constant for substrate bound enzyme preincubated for 10 mins measured by real-time spectrophotometric analysis by Lineweaver-Burk plot
Procedure, shortened: (§2)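 Potato 5-LOX kinetics: enzyme preincubated without activator or with activator at 12.5, 25 and 50 µM. Conjugated diene formation from linoleic acid followed spectrophotometrically in real time, in 0.1 M phosphate buffer pH 6.3. Lineweaver–Burk plots drawn. K_A, α and β derived from re-plots of 1/Δslope and 1/Δintercept using the non-essential activation equation. n=3, ±S.D.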

[8] = biological target: T1, Probable linoleate 9S-lipoxygenase 5 (Solanum tuberosum); assay: Activation of potato 5-lipoxygenase assessed as increase in residual activity preincubated for 10 mins measured by real-time spectrophotometric analysis by Lineweaver-Burk plot; procedure, shortened: as §2
[9] = biological target: T1, Probable linoleate 9S-lipoxygenase 5 (Solanum tuberosum); assay: Activation of potato 5-lipoxygenase assessed as residual activity at 50 uM preincubated for 10 mins measured by real-time spectrophotometric analysis relative to untreated control; procedure, shortened: as §1
[10] = biological target: T1, Probable linoleate 9S-lipoxygenase 5 (Solanum tuberosum); assay: Activation of potato 5-lipoxygenase assessed as increase in residual activity preincubated for 10 mins measured by real-time spectrophotometric analysis
Procedure, shortened: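 Potato 5-LOX in 0.1 M phosphate buffer pH 6.3, preincubated with a range of activator concentrations or without compound (control). Formation of […] from linoleic acid monitored spectrophotometrically in real time. Activity expressed against control. Mean of three independent experiments ±S.D.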

[11] = Critical micelles concentration of the compound in 0.1 M phosphate buffer at pH 6.3; type: physicochemical
Procedure, shortened: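 Surface tension measured against log concentration in 0.1 M phosphate buffer pH 6.3 at 25 °C (potato 5-LOX assay conditions). CMC read from the plot.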

[12] = biological target: T2, Seed linoleate 13S-lipoxygenase-1; assay: Inhibition of soybean lipoxygenase-1 assessed as inhibition constant for enzyme-inhibitor complex by Lineweaver-Burk plot
Procedure, shortened: (§3)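 SLO-1 conversion of linoleic acid monitored spectrophotometrically in 0.2 M borate buffer pH 9.0 with no inhibitor or after preincubation with 6 or 11 µM inhibitor. Vmax and Km (apparent) taken from Lineweaver–Burk intercepts. Ki (free enzyme) and K'i (substrate-bound enzyme) calculated with a mixed-inhibition model. n=3, ±S.D.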

[13] = biological target: T2, Seed linoleate 13S-lipoxygenase-1; assay: Inhibition of soybean lipoxygenase-1 assessed as inhibition constant for enzyme-substrate-inhibitor complex by Lineweaver-Burk plot; procedure, shortened: as §3
[14] = biological target: T3, Seed linoleate 13S-lipoxygenase-1 (Glycine max) (UniProt P08170); assay: Inhibition of soybean lipoxygenase-1 assessed as formation of 13-HPOD from linoleic acid preincubated for 10 mins measured by real-time spectrophotometric analysis
T3 sequence (whole entry): T2 sequence (P08170 whole entry)

inhibition [4]: inactive | IC50 [5]: 58.5 µM
SMILES: O=C(O)c1c(O)cc(O)cc1CCc1ccc(Cc2nc3ccccc3o2)cc1

inhibition [4]: inactive | Ki [12]: 9.8 µM | Ki [13]: 15.7 µM | CMC [1]: 436 µM | IC50 [5]: 11.1 µM
SMILES: CCCCCCCc1ccc(CCc2cc(O)cc(O)c2C(=O)O)cc1

inhibition [4]: inactive | inhibition [14]: Active
SMILES: O=C(O)c1c(O)cccc1CCc1ccc2nc(-c3ccccc3)oc2c1

inhibition [4]: inactive | inhibition [14]: Active
SMILES: CCCCCCCCCCCCCCCc1cc(O)cc(O)c1C(=O)O

Activity [9]: Active | fold change (FC) [9]: 3
SMILES: CCCCCCCc1ccc(CCc2cccc(O)c2C(=O)O)cc1

More lines, now with the values behind:

SMILES: CCCCCCCCCCCCCCCc1cccc(O)c1C(=O)O [ANACARDIC ACID]
CMC [1]: 390 µM | inhibition [2]: 30% | inhibition [3]: 50%

SMILES: CCCCCCCCCCCCCCOc1cccc(O)c1C(=O)O
fold change (FC) [6]: 1.4 | Ka [7]: 24 µM | Ka [8]: 1.8 mM | Activity [9]: Active | fold change (FC) [9]: 3 | Activity [10]: Dose-dependent effect | CMC [11]: 208 µM | IC50 [5]: 55.4 µM

SMILES: CCCCCCCCCCCCCCCc1cccc(O)c1C(=O)OC
inhibition [14]: inactive
